One may read the IC50 as the concentration that inhibits the measured activity by half. The term residual activity denotes the activity still measured, relative to the control.

Experiment [1] deals with T1, Polyunsaturated fatty acid 5-lipoxygenase (Homo sapiens, UniProt P09917).
T1 sequence (P09917 whole entry): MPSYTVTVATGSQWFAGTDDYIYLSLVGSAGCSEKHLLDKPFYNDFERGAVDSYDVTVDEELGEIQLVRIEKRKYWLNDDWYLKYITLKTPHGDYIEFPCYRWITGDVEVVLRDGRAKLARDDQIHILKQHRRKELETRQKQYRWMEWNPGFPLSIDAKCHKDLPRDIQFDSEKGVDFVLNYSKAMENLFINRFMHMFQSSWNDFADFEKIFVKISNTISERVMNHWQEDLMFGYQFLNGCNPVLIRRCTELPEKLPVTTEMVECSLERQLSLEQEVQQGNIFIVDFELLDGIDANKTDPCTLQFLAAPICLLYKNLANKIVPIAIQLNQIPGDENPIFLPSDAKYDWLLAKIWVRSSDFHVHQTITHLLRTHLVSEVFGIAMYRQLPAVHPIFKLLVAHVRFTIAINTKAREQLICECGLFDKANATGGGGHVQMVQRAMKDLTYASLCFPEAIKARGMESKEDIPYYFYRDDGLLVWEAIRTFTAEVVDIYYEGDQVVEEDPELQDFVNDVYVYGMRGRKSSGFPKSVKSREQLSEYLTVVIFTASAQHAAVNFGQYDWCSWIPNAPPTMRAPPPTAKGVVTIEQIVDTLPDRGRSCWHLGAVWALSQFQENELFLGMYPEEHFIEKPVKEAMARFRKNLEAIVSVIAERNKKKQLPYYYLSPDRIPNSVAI
As to the kind of experiment: Inhibition of human recombinant 5-lipoxygenase expressed in Escherichia coli MV1190 by cell free assay. In outline:
(§1)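 Cell-free activity assay with isolated human recombinant 5-LO. Compounds screened at 30 μM in DMSO, with 0.3% v/v DMSO as vehicle and BWA4C as positive control. IC50 taken from concentration-response curves. Means ± SE, n = 4-5.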

For experiment [2], the target named is Prostaglandin E synthase / mPGES-1 (Homo sapiens) (UniProt O14684). As to the kind of experiment: Inhibition of Prostaglandin E2 synthase-1 in IL1-beta stimulated microsomal fraction of human A549 cell assessed as residual activity at 30 uM. The settings on record: Microsome.
Sequence of Prostaglandin E synthase / mPGES-1 (Homo sapiens) (O14684 whole entry, looked up): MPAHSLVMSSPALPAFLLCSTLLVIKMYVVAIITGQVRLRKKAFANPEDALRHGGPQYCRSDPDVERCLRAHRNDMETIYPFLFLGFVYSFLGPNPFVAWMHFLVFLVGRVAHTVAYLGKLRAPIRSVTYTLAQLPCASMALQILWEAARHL
For experiment [3], the target named is T1, Polyunsaturated fatty acid 5-lipoxygenase. Briefly: Inhibition of 5-lipoxygenase in human neutrophils. In outline: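 Human neutrophils stimulated with ionophore A23187 to probe FLAP-dependent 5-LO product formation. Compounds in DMSO (vehicle 0.3% v/v) screened at 30 μM and tested in concentration-response. A FLAP inhibitor served as control. n = 4-5 for the curves.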

The target of experiment [4] is T2, Polyunsaturated fatty acid 5-lipoxygenase (Homo sapiens) (UniProt P09917).
T2 sequence (whole entry): T1 sequence (P09917 whole entry)
Briefly: Inhibition of 5-lipoxygenase in human neutrophils assessed as residual activity at 30 uM; values are per cent of control.

In experiment [5] the target is T2, Polyunsaturated fatty acid 5-lipoxygenase (Homo sapiens). Briefly: Inhibition of human recombinant 5-lipoxygenase expressed in Escherichia coli MV1190 assessed as residual activity at 30 uM by cell free assay. In outline: as §1
Experiment [6] shares this target. As to the kind of experiment: Inhibition of 5-lipoxygenase in human neutrophils assessed as residual activity at 10 uM; values are per cent of control.
Experiment [7] has the same target. As to the kind of experiment: Inhibition of human recombinant 5-lipoxygenase expressed in Escherichia coli MV1190 assessed as residual activity at 10 uM by cell free assay; values are per cent of control.

Turning to `c1ccc(CCCn2cc(-c3ccc(-c4cc5ccccc5c5ccccc45)cc3)nn2)cc1`, the IC50 in experiment [1] and in experiment [3] was above 30 µM in each case. Further, the remaining activity in experiment [2] stood at 78.2%; in experiment [5], 82.9%. Further, the residual activity in experiment [4] was 85.7%.

Regarding `c1ccc(CCCn2cc(-c3ccc(-c4ccc(Oc5ccccc5)cc4)cc3)nn2)cc1`, the concentration for half-maximal inhibition (IC50) in experiment [1] and in experiment [3] was above 30 µM in each case. The results for the remaining activity in experiment [2] and in experiment [5] were 88.7% and 59.2%, respectively. The residual activity in experiment [4] amounted to 70.1%.

In the case of `Oc1cccc(-c2ccc(-c3cn(CSc4ccccc4)nn3)cc2)c1`, the IC50 in experiment [1] is 27 µM; in experiment [3] it was 0.4 µM. Besides, the remaining activity is 60.1% in experiment [2] and 48.8% in experiment [5]. Besides, the residual activity in experiment [6] was 1.1%.

With `Cc1ccccc1CCn1cc(-c2ccc(-c3ccccc3COc3cc(C(F)(F)F)ccc3Cl)cc2)nn1`, the IC50 in experiment [1] and in experiment [3] was above 30 µM in each case. Moreover, the values for the remaining activity in experiment [2] and in experiment [5] were 87.9% and 82.5%, respectively. In addition, the residual activity in experiment [4] is 92.1%.

Regarding `O=C(OCc1cn(CSc2ccccc2)nn1)c1ccccc1`, the half-inhibitory concentration (IC50) is above 30 µM in experiment [1] and 9.3 µM in experiment [3]. In addition, the remaining activity is 76.1% in experiment [2] and 80.8% in experiment [5]. Moreover, the residual activity in experiment [4] stood at 14.6%.

Take `O=Cc1ccc(-c2c(Cc3ccccc3)nnn2CSc2ccccc2)cc1`: the values for the half-inhibitory concentration (IC50) in experiment [1] and in experiment [3] were above 30 µM and 6 µM, respectively. Further, the values for the remaining activity in experiment [2] and in experiment [5] were 72.1% and 57.3%, respectively. Besides, the residual activity in experiment [6] came out at 17.3%.

Regarding `O=C(O)c1ccc(Cn2cc(-c3ccc(-c4ccccc4)cc3)nn2)c([N+](=O)[O-])c1`, the figures for the half-maximal inhibitory concentration (IC50) in experiment [1] and in experiment [3] were 6.7 µM and 9.2 µM, respectively. The remaining activity was 12% in experiment [2] and 20% in experiment [5]. For the same molecule, the residual activity in experiment [4] was 20.1%.

Turning to `c1ccc(CCCn2cc(-c3ccc(-c4ccccc4COc4cccc5ccccc45)cc3)nn2)cc1`, the concentration for half-maximal inhibition (IC50) in experiment [1] and in experiment [3] was above 30 µM throughout. The remaining activity in experiment [2] was 96.8%; in experiment [5], 77.4%. Further, the residual activity in experiment [4] amounted to 79.9%.

With `Oc1ccc(-c2ccc(-c3cn(CSc4ccccc4)nn3)cc2)cc1`, the IC50 in experiment [1] is above 30 µM; in experiment [3] it was 0.9 µM. The remaining activity in experiment [2] came to 89%; in experiment [5] it was 62.3%. For the same molecule, in experiment [6], the residual activity worked out at 34.8%.

As for `Oc1ccc(-c2ccc(-c3cn(CCCc4ccccc4)nn3)cc2)cc1`, the half-inhibitory concentration (IC50) in experiment [1] and in experiment [3] was above 30 µM throughout. Further, the results for the remaining activity in experiment [2] and in experiment [5] were 73.6% and 58.4%, respectively. Moreover, in experiment [4], the residual activity was 70.2%.

For `Cc1ccccc1CCn1cc(-c2ccc(-c3ccc(N)cc3)cc2)nn1`, the IC50 in experiment [1] is above 30 µM; in experiment [3], 1.7 µM. For the same molecule, the remaining activity in experiment [2] is 98.2%; in experiment [5], 60.7%. Moreover, the residual activity in experiment [6] worked out at 22%.

Consider `CN(C)c1cccc2c(S(=O)(=O)Nc3ccc(-c4ccc(-c5cn(CCCc6ccccc6)nn5)cc4)cc3)cccc12`, for which the IC50 in experiment [1] amounted to 4.1 µM; in experiment [3], 2.8 µM. The remaining activity is 85% in experiment [2] and 5.1% in experiment [5]. Moreover, the residual activity in experiment [6] is 21.2%.

Take `Cc1ccccc1CCn1cc(-c2ccc(-c3ccccc3COc3cccc4ccccc34)cc2)nn1`: the IC50 in experiment [1] and in experiment [3] was above 30 µM throughout. Moreover, the figures for the remaining activity in experiment [2] and in experiment [5] were 90% and 78.4%, respectively. For the same molecule, the residual activity in experiment [4] is 84.5%.

In the case of `O=C(O)c1ccc(S(=O)(=O)n2cc(-c3ccc(-c4ccccc4COc4cccc5ccccc45)cc3)nn2)cc1`, the IC50 turned out to be 0.8 µM in experiment [1] and 0.6 µM in experiment [3]. For the same molecule, the remaining activity in experiment [2] was 59.8%. Besides, the residual activity in experiment [7] was 13.6%; in experiment [6], 3.5%.

On to `FC(F)(F)c1ccc(Cl)c(OCc2ccccc2-c2ccc(-c3cn(CCCc4ccccc4)nn3)cc2)c1`, for which the values for the concentration for half-maximal inhibition (IC50) in experiment [1] and in experiment [3] were 8.8 µM and above 30 µM, respectively. Also, the remaining activity in experiment [2] worked out at 91.9%; in experiment [5] it was 10.1%. Also, the residual activity in experiment [4] is 52.7%.

For the origin of these results see ChEMBL document CHEMBL1687920, “Structure-based discovery of inhibitors of microsomal prostaglandin E2 synthase-1, 5-lipoxygenase and 5-lipoxygenase-activating protein: promising hits for the development of new anti-inflammatory agents” (J Med Chem, 2011).
